Shown are actives, neighbours in structure and some others; about 3.1% of the full set was active somewhere.
CSC inhib: cancer stem cell inhibition; cancer stem cell-like cells viability, luminescence; inhibition, % at 7.5 µM; 300,000 tested, 1.1% active; in the data active = inhibition above about 75%; inconclusive = no clear call, values can overlap the other calls; tested in HMLE shEcad cells
HIF act: HIF pathway transcriptional activation; U2OS HRE-luciferase reporter, luminescence; normalized: DMSO 0%, desferrioxamine 100%; activation, % at 7.5 µM (by protocol); 300,000 tested, 0.32% active; AID 1910;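 active = mean activation of at least 10% of the iron chelator positive control signal, with at least half of replicates also reaching 10%; inconclusive = mean and replicate majority disagree about reaching 10%; inactive = mean and most replicates under 10%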
Beta apoptosis: beta cell apoptosis inhibition; AID 435005; protection from apoptosis, % (concentration not given with the values); 300,000 tested, 0.8% active; INS-1E cytokine-induced death, ATP luminescence, 48 h; percent of positive-control rescue, neutral wells zero;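 active = Every replicate reaches about 75%, or at least half do and their mean reaches it too, limit read from the data; inconclusive = At least half of replicates reach the limit but their mean does not; inactive = Under half of replicates reach the limit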;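 note: higher means more ATP so stronger rescue from cytokine killing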
PolyA inh: yeast polyadenylation inhibition | S. cerevisiae SKY197-pL101 polyadenylation reporter, beta-gal luminescence; efflux-impaired pdr1/pdr3 knockout yeast; score 100 = 6 SD above DMSO | activity score, % at 12 µM | 300,000 tested, 0.02% active;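 active = lowest replicate activity score at least 50, where 100 means six control SD above control mean; inconclusive = lowest score under 50 but half or more replicates reach 50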;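 note: yeast exposed to compound for 9 h at 30 °C; higher score means more reporter readthrough which indicates perturbed polyadenylation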
T cruzi inh: T. cruzi replication inhibition. T. cruzi beta-gal in NIH3T3, luminescence, 90 h. inhibition, % (no concentration beside the values). 300,000 tested, 1.4% active;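 active = mean inhibition across valid replicates above about 55%, limit read from the data; inconclusive = mean below that limit but half or more replicates reach it; inactive = mean below it, under half of replicates reach it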;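 note: signal also drops with host cell toxicity which is not excluded here; higher percent means less beta-gal luminescence so fewer parasites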
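compound dosing = single 50 nL compound addition per well in DMSO | material = NIH/3T3 host cells with β-galactosidase reporter T. cruzi | input = 5,000 host fibroblasts per well | timing = ≥90 h infection period, 3 h prior cell attachment | read-out basis = percent inhibition of parasite-derived β-gal signal | detection = GalScreen β-gal luminescence, detergent lysis, 60 min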
Calb FLC: C. albicans growth modulation with fluconazole. growth inhibition, % (test concentration not listed). C. albicans CaCi-2 (fluconazole-resistant clinical isolate) + fluconazole, Alamar Blue growth, 48 h. 300,000 tested, 0.57% active;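 active = growth inhibition above about 58% in most replicates, limit read from the data, passing the limit was not always enough; inconclusive = exactly half the replicates above a set limit; inactive = most replicates below a set limit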;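 note: all wells also contain fluconazole at 8 µg/ml as a sub-toxic cotreatment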
A number is an active result; - = inactive; ? = inconclusive; . = no result shown.

SMILES	CSC inhib	HIF act	Beta apoptosis	PolyA inh	T cruzi inh	Calb FLC
Cc1cc(C)nc(SC2=CS(=O)(=O)c3ccccc32)n1	-	-	-	-	-	-
COc1cccc(OCC(O)CN2CCC(CN3C(=O)c4cccc5cccc(c45)C3=O)CC2)c1 (stereo unspecified)	-	-	-	-	62.8	-
COc1ccc(-c2sc3cc(OC)c(OC)cc3c2-c2ccc(O)cc2)cc1	137	.	-	.	.	.
CCCCCCSc1ccc([C@H]2N[C@@](CC(C)C)(C(=O)OC)[C@H]3C(=O)N(CC)C(=O)[C@@H]23)cc1	-	-	-	-	-	-
Cc1cccc(C)c1NC(=O)COC(=O)C1CC(=O)N(Cc2ccccc2)C1 (stereo unspecified)	.	-	-	-	-	-
O=C1NC(=S)/C(=C\c2ccc(-c3ccccc3Cl)o2)S1	118.1	-	-	-	-	-
CC(=O)NCCn1c(SCc2cc(F)ccc2F)nc2ccccc2c1=O	-	-	-	-	68	-
Cc1cc([N+](=O)[O-])ccc1N(C)C	-	-	-	-	-	-
Cc1cccc(C(=O)CC(=O)c2cc(Cl)ccc2O)c1	-	-	-	-	-	97.6
O=C(NCCc1ccco1)C(=O)NCC1OCCCN1S(=O)(=O)c1ccccc1 (stereo unspecified)	-	-	-	-	-	-
Cc1cc(C)n(Cc2cc(C(=O)O)c3ccccc3n2)n1	-	-	-	-	-	-
CN(C)c1ccc(C(C[N+](=O)[O-])c2c(N)n(C)c(=O)n(C)c2=O)c(F)c1C#N (stereo unspecified)	.	-	.	-	-	-
CSc1ccc(C(=O)C2CCCN(Cc3cccn3-c3cccnc3)C2)cc1 (stereo unspecified)	.	-	-	-	-	-
Cc1ccc(C(C)C)c(OCc2ccc(C(=O)N/N=C/c3cccc(O)c3O)cc2)c1	111	70	90	-	58	87
COc1ccc(C(=O)NNC(=S)NC(=O)/C=C/c2cccs2)cc1	-	-	-	-	-	-
O=C(c1ccc([N+](=O)[O-])o1)N1CCN(Cc2ccccc2)CC1	-	-	-	-	-	-
O=C(Nc1ccc(N2CCN(Cc3ccccc3F)CC2)cc1)c1ccccc1[N+](=O)[O-]	-	-	-	-	-	-
CNc1cc(C(F)(F)F)nc(-c2ccccn2)n1	-	-	-	-	-	-
O=c1c(C(c2ccccc2)c2c(O)sc3ccccc3c2=O)c(O)sc2ccccc12	88	-	-	-	-	-
COc1ccccc1OCCCCOc1ccccc1C(C)=O	-	-	100	-	-	?
CCc1cc(-c2n[nH]c(C)c2Oc2ccc(C(C)C)cc2)c(O)cc1O	113	-	-	-	-	-
Cc1ccc(/C=C(\NC(=O)c2ccc(C)cc2)C(=O)NCCCn2ccnc2)cc1	-	-	-	-	-	-
COc1ccc(/C=C2\CC/C(=C\c3ccc(OC)c(OC)c3)C2=O)cc1OC	-	-	-	-	-	-
Cc1ccc(-n2cc(CN(C)Cc3ncc[nH]3)c(-c3cccc(C)c3)n2)cc1	-	-	-	-	58.0	-
CCCc1cc(-c2[nH]ncc2-c2ccc3c(c2)OCCCO3)c(O)cc1O	95	-	-	-	-	-
SMILES	CSC inhib	HIF act	Beta apoptosis	PolyA inh	T cruzi inh	Calb FLC
CCOc1ccc(N(CC(=O)NCCC2=CCCCC2)S(=O)(=O)c2ccccc2)cc1	-	-	-	-	62	-
COCCOC(=O)C1=C(C)NC(C)=C(C(=O)OC(C)C)C1c1cccc([N+](=O)[O-])c1 (stereo unspecified)	-	-	-	-	62.0	-
COc1cc(OC)c2ccc(=O)oc2c1C(CCN1CCCC(C)C1)c1ccc(N(C)C)cc1 (stereo unspecified)	-	-	-	-	-	-
Nc1nc(Nc2ccccc2)nc(NC2CCCCC2)c1[N+](=O)[O-]	104	-	-	-	-	-
COC(=O)c1ccccc1NCc1cc(=O)oc2cc(O)c(O)cc12	92	-	-	-	-	-
C=C(C)CN1CCN(S(=O)(=O)c2ccc(C)c(N(C)S(=O)(=O)c3ccc(C)cc3)c2C)CC1	-	-	-	-	-	-
CCC(=O)c1ccc(N2CCN(C(=O)c3ccc(Br)cc3)CC2)c(F)c1	-	86	-	-	-	-
